# Test results: paper PMC7341950 (Nature chemistry, 2019)
# Peptide text beside a SMILES is read from it. * marks the point of attachment. Cbz = O=C(OCc1ccccc1)*
# System: HeLa cells
# Assay: Radiolabel pulse-chase of cellular protein breakdown
# Format: cell-based, human
# Conditions: 35S-Met/35S-Cys label, 4 hr chase
# Method in brief: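 Cellular proteins were metabolically labeled with ³⁵S-Met and ³⁵S-Cys, then chased in unlabeled ("cold") medium. During the chase, cells were left untreated or given DMSO, test compound, or the proteasome inhibitor MG132 as a reference. Compounds were tested at more than one concentration to follow degradation across doses. Bars show mean values.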
smiles,measurement,value
CC(C)C[C@@H](C=O)NC(=O)[C@H](CC(C)C)NC(=O)[C@H](CC(C)C)NC(=O)OCc1ccccc1 [MG132] (Cbz-Leu-Leu-Leu-aldehyde),cellular protein breakdown,inhibit
